Reference: ChEMBL document CHEMBL1806448, “Optimization of a pyrazole hit from FBDD into a novel series of indazoles as ketohexokinase inhibitors” (Bioorg Med Chem Lett, 2011)

What was measured:
Ketohexokinase = target: T1, Ketohexokinase (Homo sapiens, UniProt P50053); experiment: Inhibition of KHK-mediated conversion of D-fructose to fructose-1-phosphate after 60 mins by high throughput mass spectrometry analysis
T1 sequence (P50053 whole entry): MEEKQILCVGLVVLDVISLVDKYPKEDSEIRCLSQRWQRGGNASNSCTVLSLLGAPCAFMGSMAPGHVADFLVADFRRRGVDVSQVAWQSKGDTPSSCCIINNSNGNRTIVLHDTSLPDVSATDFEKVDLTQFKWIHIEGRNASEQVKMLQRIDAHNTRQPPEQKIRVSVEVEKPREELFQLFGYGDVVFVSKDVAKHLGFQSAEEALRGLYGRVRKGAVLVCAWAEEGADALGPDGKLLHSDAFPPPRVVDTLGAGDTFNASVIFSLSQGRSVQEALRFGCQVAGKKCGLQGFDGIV
Outline: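 KHK enzyme assay at 25 °C with 200 µM fructose, 100 µM ATP and 2 nM KHK under steady-state conditions for 60 min. Fructose-1-P product read out by high-throughput mass spectrometry (RapidFire). 12-point dose–response curve used to derive IC50. 384-well format.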

[1] = Metabolic stability in rat liver microsomes assessed as compound remaining after 10 mins; format: ADME, Microsome; conditions: read-out: Stability
[2] = Inhibition of sodium channel at 10 uM
[3] = Half life in rat at 10 mg/kg, po after 24 hrs; format: ADME, organism-based; parameters: dose 10 mg/kg, route oral; conditions: in vivo
Outline: (§1)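 Rat pharmacokinetics over 24 h. Oral dose 10 mg/kg and iv dose 2 mg/kg.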

[4] = Cmax in rat at 10 mg/kg, po after 24 hrs; format: ADME, organism-based; parameters: dose 10 mg/kg, route oral; conditions: in vivo; outline: as §1
[5] = Clearance in rat at 2 mg/kg, iv after 24 hrs; format: ADME, organism-based; parameters: dose 2 mg/kg, route intravenous; conditions: in vivo; outline: as §1
[6] = Volume of distribution at steady state in rat at 2 mg/kg, iv after 24 hrs; format: ADME, organism-based; parameters: dose 2 mg/kg, route intravenous; conditions: in vivo, read-out: Vdss; outline: as §1
Rattus norvegicus = experiment: AUClast in rat at 10 mg/kg, po after 24 hrs; format: ADME, organism-based, Plasma; parameters: time < 24 hr, dose 10 mg/kg, route oral; conditions: in vivo; outline: as §1
[7] = Bioavailability in rat at 10 mg/kg, po after 24 hrs; conditions: in vivo

SMILES	IC50 (Ketohexokinase)	other results
CCc1nc(-c2ccccc2)n2cc(N3CCNCC3)ccc12	> 20 µM	–
CSc1nn(-c2ccccc2)c2cc(-c3ccncc3)ccc12	> 10 µM	–
CSc1nn(-c2ccccc2)c2cc(NC(=O)CC3CCNCC3)ccc12	0.68 µM	–
CSc1nn(-c2ccccc2)c2cc(C3CCNCC3)ccc12	0.33 µM	–
CSc1nn(-c2cccc(C)c2)c2cc(C3=CCNCC3)ccc12	0.034 µM	–
CSc1nn(-c2cccc(F)c2)c2cc(C3=CCNCC3)ccc12	0.042 µM	remaining at 10 min [1]: 96%
CSc1nn(-c2ccccc2)c2c(C3=CCNCC3)cccc12	11.5 µM	–
CCc1nn(-c2ccccc2)c2cc(N3CCN(C4CCNCC4)CC3)ccc12	–	inhibition [2]: 61%
CSc1nn(-c2ccc(F)cc2)c2cc(C3=CCNCC3)ccc12	0.023 µM	remaining at 10 min [1]: 105%
CSc1nn(-c2ccc([N+](=O)[O-])cc2)c2cc(C3=CCNCC3)ccc12	0.48 µM	–
CSc1nn(-c2ccccc2)c2c(OCC3CCNCC3)cccc12	0.24 µM	–
CSc1nn(-c2ccccc2)c2c(OC3CCNCC3)cccc12	1.68 µM	–
COc1ccc(-n2nc(SC)c3ccc(C4=CCNCC4)cc32)cc1	0.087 µM	–
CCc1nn(-c2ccccc2)c2cc(N3CCN(C4CCNC4)CC3)ccc12 (configuration not stated)	0.92 µM	half-life [3]: 19.6 h; Cmax [4]: 0.399 µg/mL; clearance [5]: 1.27 L/h/kg; Vd [6]: 13.9 L/kg; AUClast (Rattus norvegicus): 4.89 µg·h/mL; bioavailability [7]: 72.4%
CSc1nn(-c2ccccc2)c2cc(C3=CCNCC3)ccc12	0.08 µM	remaining at 10 min [1]: 72%
CCc1nn(-c2ccccc2)c2cc(N3CC4CNCC4C3)ccc12 (configuration not stated)	–	half-life [3]: 3.41 h; Cmax [4]: 0.619 µg/mL; clearance [5]: 1.73 L/h/kg; Vd [6]: 7.81 L/kg; AUClast (Rattus norvegicus): 5.68 µg·h/mL; bioavailability [7]: 98.8%
CSc1nn(-c2ccccc2)c2cc(N3CCN(C4CCNCC4)CC3)ccc12	0.67 µM	–
Cn1nc(-c2ccccc2)c2cc(N3CCNCC3)ccc21	1.28 µM	–
